KCNQ1 block: blocks the human KCNQ1 potassium channel. P51787. CHO-K1 KCNQ1, FluxOR thallium flux fluorescence; stronger effect = higher value. B-score at 10 µM. hit rate 1.3% among 310,000. AID 2642;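 active = compounds whose thallium flux B-score, printed positive for inhibition, exceeds three library SD while starting fluorescence stays within three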;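 note: channel opened by potassium depolarization with thallium stimulus after 20 min compound exposure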
KCNK9 inh: human KCNK9 channel inhibition; Q9NPC2; HEK293 KCNK9, FluxOR thallium flux fluorescence; stronger effect = lower value; B-score at 10 µM; hit rate 1.2% among 310,000; AID 488922;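 active = ratio B-score over 3 SD below the library mean, with starting fluorescence within 5 SD of its mean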;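 note: negative B-score means less thallium flux so channel inhibition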
hERG protect: compounds protecting human hERG from proarrhythmic drug block; Q12809; CHO-hERG, FluxOR thallium flux, dofetilide IC70 present; activation (rescue from dofetilide block), less the hit threshold, % at 10 µM; hit rate 0.51% among 310,000;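 active = activation above the mean of controls blocked by dofetilide plus 5 SD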;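 note: thallium influx through hERG after potassium depolarization seen as dye fluorescence rise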
KCNQ1 pot: potentiates or activates the human KCNQ1 potassium channel. P51787. CHO-K1 KCNQ1, thallium flux FluxOR fluorescence; stronger effect = higher value. B-score at 10 µM. hit rate 0.35% among 310,000;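 active = fluorescence ratio B-score, a plate-corrected score, at least three library SD, with initial intensity B-score within 5 SD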
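assay system = CHO-K1 cells stably expressing KCNQ1 | medium = assay buffer, equal DMSO in all wells | timing = 37 °C overnight plating, 90-min dark dye load, 20-min compound pretreatment | measured by = kinetic FluxOR thallium fluorescence, 10-s 1-Hz baseline, 110-s post-stimulus read | measure = fluorescence change relative to baseline, converted to B score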
Kir21 block: inhibitors of mouse Kir2.1 inward-rectifier potassium channel; P35561; HEK293-Kir2.1, FluxOR thallium flux fluorescence; stronger effect = lower value; B-score at 10 µM; hit rate 0.85% among 310,000;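 active = fluorescence ratio B-score at or below minus 3 SD of library scores, with starting-brightness B-score within 2 SD, cut at about -4.2 in these data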;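 note: channel flux triggered by added potassium and thallium sulfate stimulus; B-score of peak minus minimum fluorescence over baseline after thallium stimulus; more negative B-score means stronger Kir2.1 block with less thallium influx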
KCNK3 inh: human KCNK3 channel inhibition, primary screen; B-score at 10 µM; O14649; CHO-KCNK3 thallium flux, FluxOR fluorescence; stronger effect = lower value; hit rate 0.84% among 340,000;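 active = B-score under library mean minus 4 SD, starting fluorescence ratio at most library mean plus 5 SD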;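 note: more negative B-score means stronger inhibition of thallium flux through KCNK3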
KCNQ1 inh valid: human KCNQ1 channel inhibition, validation assay | shares compounds with KCNQ1 block | KCNQ1 cell line, FluxOR thallium flux fluorescence | inhibition, % at 10 µM | hit rate 93% among 1,600;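 active = primary screen active, with duplicate mean exceeding buffer control mean plus 3 SD of buffer wells, cut at about 28% in these data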;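 note: 0% = buffer control ratio and 100% = XE991 inhibitor control ratio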
CHO KCNQ1 ctr: KCNQ1 inhibitor counter-screen hit in parental CHO cells; shares compounds with KCNQ1 block; parental CHO-K1, FluxOR thallium flux fluorescence ratio; stronger effect = lower value; zero means no signal rise above baseline; fluorescence ratio (Tl flux) at 10 µM; hit rate 21% among 1,600;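 active = mean of duplicate thallium-flux fluorescence ratios in parental host cells more than 5 SD below the buffer control mean, cut at about 0.38 in these data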;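 note: ratio is peak minus minimum fluorescence divided by baseline fluorescence; actives read low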
KCNQ1 ephys val: confirmation of human KCNQ1 potassium channel inhibitors by electrophysiology; AID 624120; hit rate 20% among 490; shares compounds with KCNQ1 block; KCNQ1-CHO cells, automated patch clamp current; calls only at 10 µM;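 active = KCNQ1 current drop exceeding 3 SD of negative control wells, seen in both duplicate runs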;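 note: steady state current during a 2 s step from -80 to +40 mV; negative values mean current inhibition and positive values mean potentiation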
KCNQ2 inh: KCNQ1 inhibitor that also blocks rat KCNQ2 channel; shares compounds with KCNQ1 block; KCNQ2 cells, FluxOR thallium flux fluorescence; inhibition, % at 10 µM; hit rate 71% among 1,600; AID 651746;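 active = mean percent inhibition of the KCNQ2 thallium signal more than 5 SD above the buffer-only control wells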;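 note: KCNQ2 expressed in CHO cells; 0% = buffer control wells and 100% = XE-991 inhibitor control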
KCNQ1-KCNE1 inh: selectivity of KCNQ1 inhibitors: inhibition of human KCNQ1/KCNE1 channel; shares compounds with KCNQ1 block; inhibition, % at 10 µM; KCNQ1/KCNE1 cells, FluxOR thallium flux fluorescence; hit rate 77% among 1,600; AID 652147;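 active = mean percent inhibition of duplicate wells above the buffer-only control mean plus 3 SD of those controls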;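 note: 0% = buffer only wells and 100% = XE-991 inhibitor control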
Target sequence (P51787 whole entry, looked up): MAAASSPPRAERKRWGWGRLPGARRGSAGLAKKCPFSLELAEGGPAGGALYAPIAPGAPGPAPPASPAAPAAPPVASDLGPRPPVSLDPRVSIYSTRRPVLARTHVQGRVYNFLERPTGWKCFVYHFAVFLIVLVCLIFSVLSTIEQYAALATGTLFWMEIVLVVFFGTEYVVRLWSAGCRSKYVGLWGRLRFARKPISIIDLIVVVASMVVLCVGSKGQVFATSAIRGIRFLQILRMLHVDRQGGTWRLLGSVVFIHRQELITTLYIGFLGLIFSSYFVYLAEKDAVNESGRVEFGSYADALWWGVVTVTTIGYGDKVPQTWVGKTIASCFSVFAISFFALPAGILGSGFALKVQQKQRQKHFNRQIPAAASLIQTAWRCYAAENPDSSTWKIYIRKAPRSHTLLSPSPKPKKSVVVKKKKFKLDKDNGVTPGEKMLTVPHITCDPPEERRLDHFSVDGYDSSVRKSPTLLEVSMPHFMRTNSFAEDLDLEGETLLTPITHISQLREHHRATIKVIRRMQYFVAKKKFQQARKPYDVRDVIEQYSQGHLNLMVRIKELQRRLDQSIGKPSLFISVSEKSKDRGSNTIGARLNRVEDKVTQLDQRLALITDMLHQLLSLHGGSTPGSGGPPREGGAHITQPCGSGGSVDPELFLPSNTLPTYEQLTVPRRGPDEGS
An asterisk follows results filed as active; i = inactive; · = not tested or not shown; + = active, no number. In the library only some 3.8% were active in any assay of this set; here they are far more common.

SMILES	KCNQ1 block	KCNK9 inh	hERG protect	KCNQ1 pot	Kir21 block	KCNK3 inh	KCNQ1 inh valid	CHO KCNQ1 ctr	KCNQ2 inh	KCNQ1-KCNE1 inh	others
Cc1ccc(S(=O)(=O)NC(=O)c2cc(C)n(-c3ccc(N(C)C)cc3)c2C)cc1	6*	i	-11.5	i	-0.22	i	30.5*	0.535	i	i
CCSc1nsc(NC(=O)Nc2cccc(F)c2)n1	8*	i	-13.6	i	-0.52	i	52.5*	0.545	i	i
COC(=O)C1CC(O)C(O)C(O)C1 (centres undefined)	·	·	·	·	·	i	·	·	·	·
CSc1nc2ccc(NS(=O)(=O)c3ccc(Cl)s3)cc2s1	7*	i	-13.3	i	-1.49	i	103.0*	0.43	i	69.5%*
CC(C)Cc1cc(C(=O)N2CCN(C(c3ccccc3)c3ccccc3)CC2)no1	7*	i	-8.7	i	1.07	i	136.0*	0.444	109.3%*	176.5%*	KCNQ1 ephys val=i
Cc1ccc(NC(=O)C(=O)NCCN2CCN(S(C)(=O)=O)CC2)cc1C	i	i	-7.4	i	1.69	i	·	·	·	·
CC(Oc1cccc(Cl)c1)C(=O)Nc1ccccc1N1CCCCC1 (centres undefined)	9*	-7.81*	-10.7	i	3.32	i	115.5*	0.469	83.7%*	138.5%*	KCNQ1 ephys val=i
COc1ccc2oc(C(=O)N3CCN(C(c4ccccc4)c4ccccc4)CC3)c(C)c2c1	9*	i	-12.1	i	0.16	i	93.0*	0.439	100.7%*	113.5%*	KCNQ1 ephys val=+
Cc1ccc(C(=O)n2nc(-c3ccccc3)nc2NCc2ccco2)cc1	i	i	-7.9	i	-0.03	i	·	·	·	·
CC(C)c1noc2ncc(C(=O)c3cc(Cl)cc(Cl)c3O)cc12	6*	i	-8.6	i	-0.94	i	52.0*	0.553	i	i
Cc1ccc(CCS(=O)(=O)c2ccc(C(C)(C)C)cc2)cn1	i	i	-10.8	i	-0.94	i	·	·	·	·
CC1(C)CC(=O)C2=C(C1)OC1=C(C(=O)CC(C)(C)C1)C2c1ccc(O)c([N+](=O)[O-])c1	i	i	-7.1	i	1.77	i	·	·	·	·
Cc1nonc1NC(=O)CSc1nnc(-c2ccoc2C)n1-c1cccc(Cl)c1	7*	i	-12.7	i	-2.73	i	33.5*	0.428	70.3%*	67.5%*
Cc1ccc(C(=O)NC(=S)Nc2ccc(CN3CCCCC3)cc2)c(C)c1	6*	i	-13.7	i	-2.54	i	57.5*	0.49	67.0%*	63.0%*
CCC1=NN2C(=N)/C(=C/c3cc(C)n(Cc4ccccc4)c3C)C(=O)N=C2S1	i	i	-7.9	i	0.13	i	·	·	·	·
O=C(Nc1cccc(Cl)c1)Nc1ccnc(-c2cccnc2)n1	6*	i	-9.2	i	-2.75	i	73.5*	0.522	i	i
COCCNC(=O)c1cc(-c2ccccc2)nn1CC1CC(c2cccc([N+](=O)[O-])c2)=NO1 (centres undefined)	i	i	-7.8	i	0.96	i	·	·	·	·
Cc1ccc(CSc2nc3ccccc3c(=O)n2CCCC(=O)NCc2ccco2)cc1	i	i	-5.0	i	-0.98	i	·	·	·	·
COc1cccc(-c2cc3nc(-c4ccccc4)cc(N4CCCC(O)C4)n3n2)c1 (centres undefined)	9*	i	-20.0	i	0.83	i	85.0*	0.443	134.0%*	182.0%*
CCc1noc(C)c1C(=O)N1CCCSC1=Nc1ccccc1	8*	i	-9.2	i	0.7	i	101.0*	0.47	59.3%*	66.0%*	KCNQ1 ephys val=+
Cc1c(C(=O)N2CCOCC2)sc(NC(=O)CCl)c1C#N	i	i	-10.3	i	-1.32	i	·	·	·	·
CCN(C(=O)Cn1cnc2c1c(=O)n(C)c(=O)n2C)C1CCS(=O)(=O)C1 (centres undefined)	·	·	·	·	·	i	·	·	·	·
COc1ccc(-c2csc3ncnc(N4CCN(c5cccc(C)c5C)CC4)c23)cc1	7*	i	-14.5	i	-0.67	i	93.5*	0.434	68.3%*	148.5%*	KCNQ1 ephys val=i
CCOc1ccc(-c2c(C(=O)N/N=C/C3CC=CCC3)nnn2-c2nonc2N)cc1 (centres undefined)	i	i	-4.3	i	-0.12	i	·	·	·	·
CCc1noc(C)c1C(=O)N1CCOCC1	i	i	-11.4	i	-0.29	i	·	·	·	·
SMILES	KCNQ1 block	KCNK9 inh	hERG protect	KCNQ1 pot	Kir21 block	KCNK3 inh	KCNQ1 inh valid	CHO KCNQ1 ctr	KCNQ2 inh	KCNQ1-KCNE1 inh	others
COc1ccc(CCNc2nc(N3CCCCC3)nc(N3CCCCC3)n2)cc1OC	6*	i	-6.4	i	-1.31	i	105.5*	0.368*	122.7%*	+
CC(C)c1cc(C(=O)N2CCN(C(c3ccccc3)c3ccccc3)CC2)no1	7*	-7.9*	-6.7	i	-0.63	i	108.0*	0.406	103.0%*	110.5%*	KCNQ1 ephys val=i
CCCn1c(NCc2cccc(OC)c2OC)nc2ccccc21	i	i	-5.3	i	-0.57	i	·	·	·	·
O=C(Nc1cccc(Cl)c1)Nc1ccon1	7*	i	-10.0	i	2.58	i	54.0*	0.541	i	i
COc1ccccc1C(C)NC(=O)CCNC(=O)c1ccc(Cl)cc1 (centres undefined)	·	·	·	·	·	i	·	·	·	·
CCN(c1ccccc1)S(=O)(=O)c1ccc(Cl)c(C(=O)NCC2CCCO2)c1 (centres undefined)	i	i	-18.9	i	0.25	i	·	·	·	·
Cc1ccc2cc(CN(CCN(C)C)C(=S)Nc3ccccc3)c(=O)[nH]c2c1C	7*	i	11.7*	i	0.35	i	55.5*	0.508	i	86.0%*
COc1ccc(C(C)=O)cc1COC(=O)c1cccnc1Cl	i	i	-3.8	i	1.13	i	·	·	·	·
CC(C)CSC1=NSC2=NC(=O)/C(=C\c3coc4ccccc4c3=O)C(=N)N12	25*	i	-45.6	i	-15.9	i	+	0.004*	i	i
Cc1ccc(NC(=O)CSc2ncnc3ccccc23)cc1S(=O)(=O)N1CCCCCC1	6*	i	-12.5	i	1.37	i	117.5*	0.396	126.7%*	106.5%*	KCNQ1 ephys val=i
